Source: PMC4435052 (Combinatorial Chemistry & High Throughput Screening, 2015)
Entries after “also recorded” stand apart in the source; their conditions may differ.

Experiments:
A549 cells [1] = assay: Cellular movement, tracking of individual cells in 2D culture; format: cell-based, human; conditions: 25 µM, 24 h
Outline: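 A549 cells seeded at 10,000/well and given DMSO or 25 µM test compound 6 h later. Imaged every 5 min with a 20x objective for 24 h. Randomly chosen cells tracked individually to trace movement in 2D.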

A549 cells [2] = format: cell-based, human; conditions: 25 µM
Outline: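 A549 cells in chamber slides, treated 3-48 h with DMSO or 25 µM test compound. Stained with phalloidin, Hoechst 33342, anti-α-tubulin and anti-MgcRacGAP. Cells scored as normal (mononuclear), mitotic (rounded), multinuclear or dead in at least eight random fields per condition. Reported as average percentage per time point.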

HeLa cells [3] = format: cell-based, human
Outline: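 HeLa cells synchronized by double thymidine block: 2 mM thymidine at plating for 19 h, three PBS washes, release into fresh medium, second 2 mM block 9 h later, washed after 16 h. Released with or without test compound (10-80 µM) or nocodazole (165 nM). Tracked by live-cell phase imaging for cell rounding and death.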

RWPE-1 cells = assay: Cell viability dose response in slow growing cells; format: cell-based, human; conditions: 72 h dose response 5-80 µM
Outline: (§1)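 Cells cultured in EMEM, DMEM or RPMI 1640 with 10% FBS, seeded at 1,600 cells/well 6-12 h before treatment. Exposed up to 72 h to test compound (5-80 µM), DMSO as negative control, or 20 µM benzethonium chloride as kill control. CellTox Green in medium; live imaging gave toxicity (green fluorescence) and proliferation (phase-contrast confluency). Replicate sets.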

[4] = target: MgcRacGAP GAP activity on wild type Rac1 (Homo sapiens, UniProt Q9H0H5); assay: Single turnover GAP assay with GTP-loaded wild type Rac1; format: biochemical; conditions: GTP-loaded wild type Rac1, 50 µM
MgcRacGAP GAP activity on wild type Rac1, sequence (Q9H0H5 345-618): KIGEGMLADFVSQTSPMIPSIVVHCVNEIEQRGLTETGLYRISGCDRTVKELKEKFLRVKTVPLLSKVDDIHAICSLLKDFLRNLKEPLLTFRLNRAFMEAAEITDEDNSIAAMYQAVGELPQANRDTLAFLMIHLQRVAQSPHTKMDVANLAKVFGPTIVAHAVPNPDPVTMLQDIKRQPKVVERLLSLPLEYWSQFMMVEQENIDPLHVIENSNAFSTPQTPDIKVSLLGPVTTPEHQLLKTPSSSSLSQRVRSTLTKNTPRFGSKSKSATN

Rac1-MgcRacGAP complex = Rac1-MgcRacGAP complex (Homo sapiens, UniProt P63000+Q9H0H5, Q61L); assay: MgcRacGAP - Rac1 Q61L binding assay, bio-layer interferometry; conditions: 12.5-50 µM, dose dependent
Rac1-MgcRacGAP complex, sequence (Q9H0H5 345-618, stated change not applied, one chain of several): as the sequence (Q9H0H5 345-618) above

MDA-MB-231 cells [5] = assay: Cytotoxicity, CellTox Green live cell imaging; format: cell-based, human
Outline: as §1

[6] = target: MgcRacGAP-stimulated activity of wild type Rac1 (Homo sapiens, UniProt Q9H0H5); assay: Multiple-turnover GTPase assay with wild type Rac1; format: biochemical; conditions: wild type Rac1, data not shown
MgcRacGAP-stimulated activity of wild type Rac1, sequence (Q9H0H5 345-618): as above
Outline: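 Wild-type Rac1 […] in the 2x mix, combined with test compound in GTPase/GAP buffer. MgcRacGAP serially diluted in (0.1-100 nM) and held 2 h at room temperature. Started with 2x GTP (10 µM) and run 2 h more. Remaining GTP read by GTPase-Glo reagent (30 min), then detection solution; luminescence read after 10 min.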

MDA-MB-231 cells [7] = assay: Cell proliferation by live cell imaging; format: cell-based, human
Outline: as §1

[8] = target: T1, p50RhoGAP(205-439) GAP domain (Mus musculus, UniProt Q5FWK3); assay: Selectivity GAP activity assay with p50RhoGAP GAP domain; format: biochemical
T1 sequence (Q5FWK3 205-439): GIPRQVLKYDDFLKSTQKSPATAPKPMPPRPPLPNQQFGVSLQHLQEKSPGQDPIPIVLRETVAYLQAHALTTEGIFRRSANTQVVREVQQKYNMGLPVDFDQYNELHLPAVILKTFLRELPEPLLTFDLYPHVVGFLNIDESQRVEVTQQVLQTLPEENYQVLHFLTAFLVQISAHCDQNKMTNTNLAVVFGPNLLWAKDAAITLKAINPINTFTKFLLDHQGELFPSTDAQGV
Outline: (§2)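 Same buffer as the primary assay: Rac1(F28L) 600 nM, 150 µM GTP, 2% DMSO, 2 h at room temperature. GAP domain is BCR(1010-1271) at 200 nM or p50RhoGAP(205-439) at 50 nM, doses set for similar signal window. Test compound at 0.1-100 µM, with or without pre-incubation before GTP start. Read-out is ADP Hunter Plus fluorescence (ex 530/em 590 nm), normalized to plate controls.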

MDA-MB-231 cells [9] = assay: Scratch-wound Matrigel invasion; format: cell-based, human; conditions: 10-40 µM, increasing concentrations
Outline: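 MDA-MB-231 cells at 40,000/well on Matrigel-precoated plates. After 16 h, near-confluent monolayers scratched, washed and overlaid with Matrigel (8 mg/mL). After 30 min at 37°C, medium with DMSO or test compound (10-40 µM final) added. Scratch-wound imaging followed; relative wound density computed per image; n=4.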

HeLa cells [10] = assay: Immunofluorescence analysis of cell division morphology; format: cell-based, human; conditions: 25 µM, 48 h
Outline: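 HeLa cells on fibronectin-coated coverslips, treated 3-48 h with DMSO or 25 µM test compound. Fixed in ice-cold methanol and stained with mouse anti-α-tubulin and goat anti-MgcRacGAP. Detected with Alexa Fluor 488 and 647 secondaries; DAPI-containing mountant. Imaged by widefield fluorescence microscopy.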

A549 cells [11] = assay: Cytotoxicity by live cell imaging; format: cell-based, human; conditions: 80 µM
Outline: (§3)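 A549 cells at 50,000/well received Premo gemini-GFP (G2/M) and Cdt-RFP (G1/S) 1:1 24 h after plating. After overnight incubation, replated at 1,600 cells/well. Imaged hourly by phase contrast, green and red fluorescence. 14 h later given 80 µM test compound, DMSO, or 20 µM benzethonium chloride, then followed hourly.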

[12] = target: T2, BCR(1010-1271) GAP domain (Homo sapiens, UniProt P11274); assay: Counter/selectivity GAP activity assay with BCR GAP domain in place of MgcRacGAP; format: biochemical
T2 sequence (P11274 1010-1271): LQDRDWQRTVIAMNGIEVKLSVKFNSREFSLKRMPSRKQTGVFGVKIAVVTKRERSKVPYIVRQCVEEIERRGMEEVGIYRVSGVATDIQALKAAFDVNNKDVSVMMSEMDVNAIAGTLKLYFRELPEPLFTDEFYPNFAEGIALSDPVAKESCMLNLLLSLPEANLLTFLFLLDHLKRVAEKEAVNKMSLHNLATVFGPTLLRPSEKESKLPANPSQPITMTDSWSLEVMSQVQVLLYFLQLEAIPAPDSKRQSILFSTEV
Outline: as §2

[13] = target: MgcRacGAP(345-618) GAP domain (Homo sapiens, UniProt Q9H0H5); assay: Primary biochemical GAP activity assay, Rac1
MgcRacGAP(345-618) GAP domain, sequence (Q9H0H5 345-618): as the sequence (Q9H0H5 345-618) above
Outline: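 Rac1(F28L) 600 nM with MgcRacGAP(345-618) at 2 nM in 15 mM Hepes pH 7.5, 20 mM NaCl, 1 mM EGTA, 0.02% Tween 20, 0.1 mg/mL BSA, 2% DMSO, 150 µM GTP; 2 h at room temperature. GDP detected by ADP Hunter Plus at half volumes (resorufin ex 530/em 590 nm). Test compound at 0.1-100 µM, with or without protein pre-incubation before GTP; n=8; control-normalized, fits constrained 0-100%.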

A549 cells [14] = assay: FUCCI cell cycle reporter assay; format: cell-based, human; conditions: 80 µM, from 6 h after exposure
Outline: as §3

[15] = system: essential replicative helicase of Staphylococcus aureus; conditions: 80 µM, ref PubChem AID 485395; cited from earlier work
[16] = prolonged periods of time, data not shown
[17] = dose response 0.1-100 µM, no pre-incubation
[18] = proteins pre-incubated with compound before GTP addition

Compound: Cl.Cl.c1cc2cc(C3=NCCN3)ccc2cc1C1=NCCN1 [MINC1, 2,6-bis(4,5-dihydro-1H-imidazol-2-yl)naphthalene dihydrochloride]
- cell motility (A549 cells [1]): lost almost all motility
- time of peak of cells with mitotic phenotype (A549 cells [2]): ≤ 9 h
- percentage of multinucleated cells (A549 cells [2]; during 24h treatment): increased over time
- time to cell rounding, non-synchronized cells (HeLa cells [3]; after compound addition): approximately 3 h
- time to cell rounding, synchronized cells (HeLa cells [3]; after release from double thymidine block): 8 to 10 h
- concentration at which cell death was observed (HeLa cells [3]; [16]): 80 µM
- effect on cell viability in slow growing cells (RWPE-1 cells): negligible effects on cell viability
- effect on MgcRacGAP GAP activity, single turnover assay [4]: no effect
- dissociation of Rac1-MgcRacGAP complex (Rac1-MgcRacGAP complex): slowed down the dissociation process; also recorded: decreased dissociation rate
- concentration at which cell death was observed (MDA-MB-231 cells [5]; [16]): 80 µM
- cell toxicity at concentrations that stop proliferation (MDA-MB-231 cells [5]; ≥20 µM, highly proliferative cells): without detectable cell toxicity
- inhibition of MgcRacGAP-stimulated activity, multiple-turnover assay [6]: did not detect any notable inhibition
- IC50 (MDA-MB-231 cells [7]; Homo sapiens, MDA-MB-231, 48 h, read-out: IC50 cell proliferation): 17 µM
- concentration that caused cell proliferation to cease (MDA-MB-231 cells [7]; highly proliferative cells): ≥ 20 µM
- activity towards p50RhoGAP [8, 17]: no detectable activity
- activity towards p50RhoGAP, pre-incubation [8, 18]: no detectable activity
- wound-healing rate (MDA-MB-231 cells [9]): decreased wound-healing rates; also recorded: decreasing ability to migrate
- multinucleated cells versus control (HeLa cells [10]): showed more multinucleated cells
- tolerance of high concentration (A549 cells [11]): could tolerate such high concentrations
- activity towards BCR [12, 17]: no detectable activity
- activity towards BCR, pre-incubation [12, 18]: no detectable activity
- maximum inhibition reached by dose response curves [13]: 80-90%
- IC50 ([13]; IC50 MgcRacGAP, dose response 0.1-100 µM, no pre-incubation): 15 ± 5 µM
- Hill slope ([13]; dose response, no pre-incubation): 0.9
- Hill slope, pre-incubation [13, 18]: 0.7
- cell cycle state (A549 cells [14]): arrested in G2/M-phase
- reported bioactivity [15]: marginal activity
